Results: ChEMBL document CHEMBL2163326, “Investigations on the 1-(2-biphenyl)piperazine motif: identification of new potent and selective ligands for the serotonin(7) (5-HT(7)) receptor with agonist or antagonist action in vitro or ex vivo” (J Med Chem, 2012)
Active and inactive are the calls of the source. No cut-off for these calls is given here.

Tests used:
[1] = target: 5-hydroxytryptamine receptor 7 (Cavia porcellus) (UniProt P50407); assay: Agonist activity at 5HT7 receptor in guinea pig ileum assessed as inhibition of substance P-induced smooth muscle contraction at 2 uM; type: functional, tissue-based
5-hydroxytryptamine receptor 7 (Cavia porcellus), sequence (P50407 whole entry): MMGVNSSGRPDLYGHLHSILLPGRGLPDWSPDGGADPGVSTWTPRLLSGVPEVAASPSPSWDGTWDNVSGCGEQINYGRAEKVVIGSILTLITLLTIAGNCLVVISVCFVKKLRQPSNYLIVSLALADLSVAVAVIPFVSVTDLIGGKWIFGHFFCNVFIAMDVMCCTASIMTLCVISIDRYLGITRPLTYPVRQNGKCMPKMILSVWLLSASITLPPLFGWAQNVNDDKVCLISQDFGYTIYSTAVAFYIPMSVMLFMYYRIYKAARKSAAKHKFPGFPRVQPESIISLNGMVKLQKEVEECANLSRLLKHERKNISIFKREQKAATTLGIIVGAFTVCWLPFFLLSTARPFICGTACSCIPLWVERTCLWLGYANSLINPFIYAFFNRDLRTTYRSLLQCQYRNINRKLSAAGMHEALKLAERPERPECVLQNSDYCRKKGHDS
Procedure, shortened: (§1)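 Isolated guinea pig ileum was contracted with substance P. Relaxation was scored as percent relaxation of that contraction. Each run included a cocktail of non-5-HT7 receptor antagonists. To test 5-HT7 mediation, relaxation was repeated with the selective 5-HT7 antagonist at 3 μM; reversal was taken as 5-HT7-mediated.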

[2] = target: 5-hydroxytryptamine receptor 7 (Cavia porcellus) (UniProt P50407); assay: Agonist activity at 5HT7 receptor in guinea pig ileum assessed as inhibition of substance P-induced smooth muscle contraction at 2 uM in presence of 3 uM SB-269970; type: functional, tissue-based; procedure, shortened: as §1
[3] = target: 5-hydroxytryptamine receptor 7 (Cavia porcellus) (UniProt P50407); assay: Agonist activity at 5HT7 receptor in guinea pig ileum assessed as inhibition of substance P-induced smooth muscle contraction at 0.5 uM; type: functional, tissue-based; procedure, shortened: as §1
[4] = target: 5-hydroxytryptamine receptor 7 (Cavia porcellus) (UniProt P50407); assay: Agonist activity at 5HT7 receptor in guinea pig ileum assessed as inhibition of substance P-induced smooth muscle contraction at 1 uM; type: functional, tissue-based; procedure, shortened: as §1
[5] = target: 5-hydroxytryptamine receptor 7 (Cavia porcellus) (UniProt P50407); assay: Agonist activity at 5HT7 receptor in guinea pig ileum assessed as inhibition of substance P-induced smooth muscle contraction at 1 uM in presence of 3 uM SB-269970; type: functional, tissue-based; procedure, shortened: as §1
[6] = target: T1, 5-hydroxytryptamine receptor 7 (Homo sapiens, UniProt P34969); assay: Displacement of [3H]-5-CT from human cloned 5HT7 receptor
T1 sequence (P34969 whole entry): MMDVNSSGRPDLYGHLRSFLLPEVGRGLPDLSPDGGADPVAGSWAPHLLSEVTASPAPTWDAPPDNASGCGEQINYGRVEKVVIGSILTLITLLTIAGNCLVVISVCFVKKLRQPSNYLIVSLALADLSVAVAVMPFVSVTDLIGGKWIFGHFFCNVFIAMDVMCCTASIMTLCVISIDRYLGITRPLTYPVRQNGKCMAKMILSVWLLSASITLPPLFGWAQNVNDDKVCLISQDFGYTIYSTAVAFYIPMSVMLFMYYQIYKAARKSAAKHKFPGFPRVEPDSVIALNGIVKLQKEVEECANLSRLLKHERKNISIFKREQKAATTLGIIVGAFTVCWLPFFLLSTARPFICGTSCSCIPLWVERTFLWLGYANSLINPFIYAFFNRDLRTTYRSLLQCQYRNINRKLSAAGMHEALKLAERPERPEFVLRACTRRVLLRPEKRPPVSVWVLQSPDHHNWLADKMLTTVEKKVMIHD

[7] = target: T2, 5-hydroxytryptamine receptor 1A (Homo sapiens) (UniProt P08908); assay: Displacement of [3H]-8-OH-DPAT from human cloned 5HT1A receptor at 100 nM
T2 sequence (whole entry): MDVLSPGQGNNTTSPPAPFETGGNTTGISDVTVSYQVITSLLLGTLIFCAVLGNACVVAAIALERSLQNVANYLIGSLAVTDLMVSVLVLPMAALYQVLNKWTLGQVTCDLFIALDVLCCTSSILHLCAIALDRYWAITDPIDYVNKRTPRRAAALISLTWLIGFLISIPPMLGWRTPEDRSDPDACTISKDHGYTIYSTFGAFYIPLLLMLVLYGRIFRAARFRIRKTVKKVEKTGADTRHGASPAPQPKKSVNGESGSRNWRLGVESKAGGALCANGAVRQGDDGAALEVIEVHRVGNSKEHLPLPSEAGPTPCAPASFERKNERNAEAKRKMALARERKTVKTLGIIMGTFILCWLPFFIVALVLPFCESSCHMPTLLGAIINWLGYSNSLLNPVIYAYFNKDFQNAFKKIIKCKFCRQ

[8] = target: 5-hydroxytryptamine receptor 7 (Cavia porcellus) (UniProt P50407); assay: Agonist activity at 5HT7 receptor in guinea pig ileum assessed as inhibition of substance P-induced smooth muscle contraction at 0.5 uM in presence of 3 uM SB-269970; type: functional, tissue-based; procedure, shortened: as §1
[9] = target: Adrenergic receptor alpha-1 (Rattus norvegicus) (UniProt P15823+P23944+P43140); assay: Displacement of [3H]prazoin from rat cerebral cortex adrenergic alpha1 receptor at 100 nM; type: tissue-based
Procedure, shortened: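 [3H]prazosin displacement was measured on rat cerebral cortex membranes, using one test concentration of 100 nM. Values are the mean of two independent experiments.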

[10] = target: T3, Adrenergic receptor alpha-1 (Rattus norvegicus, UniProt P15823+P23944+P43140); assay: Displacement of [3H]prazoin from rat cerebral cortex adrenergic alpha1 receptor; type: tissue-based
T3 sequence (P15823 whole entry): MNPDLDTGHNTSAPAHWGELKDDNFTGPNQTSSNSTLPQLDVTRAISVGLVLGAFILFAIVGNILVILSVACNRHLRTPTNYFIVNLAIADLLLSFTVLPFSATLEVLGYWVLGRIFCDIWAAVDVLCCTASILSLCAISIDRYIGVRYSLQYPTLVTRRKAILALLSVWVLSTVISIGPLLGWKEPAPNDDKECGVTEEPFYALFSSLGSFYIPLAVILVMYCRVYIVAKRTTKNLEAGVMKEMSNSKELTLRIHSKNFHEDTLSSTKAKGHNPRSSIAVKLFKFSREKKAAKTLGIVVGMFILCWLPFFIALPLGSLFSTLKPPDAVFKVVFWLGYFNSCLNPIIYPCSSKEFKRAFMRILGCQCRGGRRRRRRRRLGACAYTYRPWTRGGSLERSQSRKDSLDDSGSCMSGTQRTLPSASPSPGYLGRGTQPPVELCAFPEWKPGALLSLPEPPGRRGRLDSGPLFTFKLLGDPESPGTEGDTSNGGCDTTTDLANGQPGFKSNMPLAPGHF
T3 sequence (P23944 whole entry): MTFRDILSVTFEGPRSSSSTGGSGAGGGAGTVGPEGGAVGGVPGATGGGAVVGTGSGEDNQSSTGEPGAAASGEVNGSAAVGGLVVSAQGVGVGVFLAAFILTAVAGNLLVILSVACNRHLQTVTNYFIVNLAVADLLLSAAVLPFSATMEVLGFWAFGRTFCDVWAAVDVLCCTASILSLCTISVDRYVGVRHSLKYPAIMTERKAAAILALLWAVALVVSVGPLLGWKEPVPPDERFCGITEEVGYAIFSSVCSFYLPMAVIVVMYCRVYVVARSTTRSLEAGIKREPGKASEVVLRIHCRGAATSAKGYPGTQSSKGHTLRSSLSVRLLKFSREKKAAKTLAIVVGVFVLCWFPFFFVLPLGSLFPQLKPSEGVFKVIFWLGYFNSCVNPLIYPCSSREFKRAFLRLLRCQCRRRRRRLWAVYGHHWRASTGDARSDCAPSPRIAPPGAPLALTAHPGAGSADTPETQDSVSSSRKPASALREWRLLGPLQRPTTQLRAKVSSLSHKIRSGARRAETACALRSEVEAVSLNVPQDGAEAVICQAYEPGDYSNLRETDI
T3 sequence (P43140 whole entry): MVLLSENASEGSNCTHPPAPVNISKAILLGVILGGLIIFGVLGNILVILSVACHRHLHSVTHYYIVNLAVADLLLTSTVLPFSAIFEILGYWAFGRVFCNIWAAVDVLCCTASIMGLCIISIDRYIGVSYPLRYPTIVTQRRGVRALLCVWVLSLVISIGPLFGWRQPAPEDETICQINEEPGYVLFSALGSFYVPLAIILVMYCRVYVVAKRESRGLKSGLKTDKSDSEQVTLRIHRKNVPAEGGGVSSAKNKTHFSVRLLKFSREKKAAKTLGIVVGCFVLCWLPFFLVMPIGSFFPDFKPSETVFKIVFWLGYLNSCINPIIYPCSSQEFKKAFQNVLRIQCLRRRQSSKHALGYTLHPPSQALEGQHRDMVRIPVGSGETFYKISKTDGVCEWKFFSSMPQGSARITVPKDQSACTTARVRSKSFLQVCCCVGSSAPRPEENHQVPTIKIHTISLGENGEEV

[11] = target: T1, 5-hydroxytryptamine receptor 7; assay: Agonist activity at human 5HT7A receptor expressed in human HeLa cells assessed as stimulation of cAMP accumulation; type: functional, cell-based
Procedure, shortened: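 HeLa cells stably expressing human 5-HT7(a) receptor were cultured and seeded into 96-well plates. Cells were exposed to test agent alone, and intracellular cAMP was measured by ELISA.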

[12] = target: T4, 5-hydroxytryptamine receptor 1A (Homo sapiens, UniProt P08908); assay: Displacement of [3H]-8-OH-DPAT from human cloned 5HT1A receptor
T4 sequence (P08908 whole entry): T2 sequence (whole entry)

[13] = target: T1, 5-hydroxytryptamine receptor 7; assay: Antagonist activity at human 5HT7A receptor expressed in human HeLa cells assessed as inhibition of 5-HT-induced cAMP accumulation by ELISA; type: functional, cell-based
Procedure, shortened: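 HeLa cells stably expressing human 5-HT7(a) were seeded in 96-well plates. They were co-treated with 1 μM 5-HT plus test agent. Intracellular cAMP was read by ELISA, and IC50 was taken for inhibition of 5-HT-stimulated cAMP accumulation.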

[14] = target: 5-hydroxytryptamine receptor 7 (Rattus norvegicus, UniProt P32305); assay: Displacement of [3H]LSD from rat kidney proximal convoluted tubule 5HT7R expressed in COS7 cells; type: cell-based, COS-7
5-hydroxytryptamine receptor 7 (Rattus norvegicus, UniProt P32305), sequence (P32305 whole entry): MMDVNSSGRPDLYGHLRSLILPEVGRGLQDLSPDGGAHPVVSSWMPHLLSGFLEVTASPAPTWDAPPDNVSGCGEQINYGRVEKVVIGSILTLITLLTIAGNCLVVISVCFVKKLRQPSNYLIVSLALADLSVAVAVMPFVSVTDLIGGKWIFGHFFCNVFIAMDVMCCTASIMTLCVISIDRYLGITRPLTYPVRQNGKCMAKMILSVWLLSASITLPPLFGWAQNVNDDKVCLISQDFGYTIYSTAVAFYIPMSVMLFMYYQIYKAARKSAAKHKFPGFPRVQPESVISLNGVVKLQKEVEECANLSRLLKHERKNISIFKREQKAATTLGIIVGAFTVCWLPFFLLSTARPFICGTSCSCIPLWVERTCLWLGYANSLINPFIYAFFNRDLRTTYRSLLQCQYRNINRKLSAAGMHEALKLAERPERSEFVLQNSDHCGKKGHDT

| SMILES | Ki [6] | Activity [7] | Activity [9] | Ki [12] | also measured |
| --- | --- | --- | --- | --- | --- |
| Cc1nn(C)c(C)c1-c1cccc2c1CC[C@H](N(C)C)C2 | – | – | – | – | Activity [1]: Active; Activity [2]: inactive; Activity [3]: inactive; Activity [4]: Active; Activity [5]: inactive |
| Cc1ccccc1-c1ccccc1N1CCNCC1 | 0.0069 µM | – | – | – | – |
| Fc1ccc(-c2ccccc2N2CCNCC2)cc1 | 0.0027 µM | 15% | 14% | – | Activity [3]: Active; Activity [8]: inactive; Activity [4]: Active; Activity [5]: inactive |
| Cc1ccc(-c2cccc(N3CCNCC3)c2)cc1C | 0.093 µM | 34% | 7% | – | – |
| c1ccc(-c2ccccc2N2CCNCC2)cc1 | 0.0014 µM | – | – | 0.099 µM | Activity [3]: Active; Ki [10]: 0.0591 µM; Activity [8]: inactive; Activity [4]: Active; Activity [5]: inactive; Activity [11]: inactive; IC50 [13]: 0.531 µM |
| COc1ccccc1-c1ccccc1N1CCNCC1 | 0.0184 µM | – | – | – | – |
| COc1ccc(-c2cccc(N3CCNCC3)c2)cc1 | > 5 µM | 42% | 29% | – | – |
| COc1ccccc1-c1cccc(N2CCNCC2)c1 | 0.0082 µM | – | – | – | – |
| c1ccc(-c2cccc(N3CCNCC3)c2)nc1 | 0.08 µM | – | 27% | 0.0149 µM | – |
| COc1cccc(OC)c1-c1cccc(N2CCNCC2)c1 | 0.0071 µM | – | 3% | 0.149 µM | – |
| Fc1ccc(-c2cccc(N3CCNCC3)c2)cc1 | 0.109 µM | – | 3% | 0.0632 µM | – |
| Cc1ccc(-c2ccccc2N2CCNCC2)cc1C | 0.0019 µM | 22% | – | – | Activity [1]: Active; Activity [2]: inactive; Ki [10]: 0.165 µM; Activity [4]: Active |
| Cc1ccccc1-c1cccc(N2CCNCC2)c1 | 0.0014 µM | – | – | 0.0174 µM | – |
| c1ccc(-c2ccccc2N2CCNCC2)nc1 | 0.023 µM | 23% | 11% | – | – |
| c1ccc2c(N3CCNCC3)cccc2c1 | – | – | – | – | Ki [14]: 0.083 µM |
| c1ccc(-c2cccc(N3CCNCC3)c2)cc1 | 0.025 µM | – | 21% | 0.0721 µM | – |
| COc1cccc(OC)c1-c1ccccc1N1CCNCC1 | 0.096 µM | 21% | 10% | – | – |
| O=[N+]([O-])c1ccc(-c2ccccc2N2CCNCC2)cc1 | 0.007 µM | 16% | – | – | Ki [10]: 0.105 µM |
| O=[N+]([O-])c1ccc(-c2cccc(N3CCNCC3)c2)cc1 | 0.013 µM | – | 8% | 0.0314 µM | – |
| COc1ccc(-c2ccccc2N2CCNCC2)cc1 | 0.0026 µM | – | – | 0.476 µM | Activity [3]: Active; Ki [10]: 0.156 µM; Activity [8]: inactive; Activity [4]: Active; Activity [5]: inactive; Activity [11]: inactive; IC50 [13]: 0.438 µM |
